# High-throughput results deposited in PubChem BioAssay by several laboratories.
# PRMT1 FP inh – PRMT1 methyltransferase inhibitors, primary screen, biochemical, fluorescence polarization | Protein arginine N-methyltransferase 1 (Homo sapiens), Q99873 | recombinant PRMT1, activity-based probe fluorescence polarization | inhibition, % at 2.79 µM | 370,000 compounds, 1.3% hits;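 active means inhibition above about 21% made by adding two undisclosed values, limit read from the data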
# Target sequence (Q99873 whole entry, looked up): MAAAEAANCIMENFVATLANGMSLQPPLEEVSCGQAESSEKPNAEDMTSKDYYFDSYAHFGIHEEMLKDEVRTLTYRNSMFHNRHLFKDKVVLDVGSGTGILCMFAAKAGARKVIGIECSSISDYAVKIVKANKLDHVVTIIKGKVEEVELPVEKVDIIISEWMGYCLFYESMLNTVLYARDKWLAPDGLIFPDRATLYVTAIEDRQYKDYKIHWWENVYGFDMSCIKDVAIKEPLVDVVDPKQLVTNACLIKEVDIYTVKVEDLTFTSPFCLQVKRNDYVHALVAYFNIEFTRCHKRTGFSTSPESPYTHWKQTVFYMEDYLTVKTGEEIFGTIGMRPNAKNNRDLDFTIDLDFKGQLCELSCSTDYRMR
# APOBEC3A inh – APOBEC3A ssDNA deaminase inhibitors, primary screen, selectivity assay for APOBEC3G inhibitor project, biochemical, FAM/TAMRA oligo cleavage fluorescence; 330,000 compounds, 0.41% hits; AID 493011, 2011; inhibition, % at 20 µM; recombinant A3A, FAM/TAMRA ssDNA deamination fluorescence;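 active means at least 40% inhibition at 20 µM here, with at most 30% in a related deaminase screen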;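 further: plate controls were A3A with DMSO for no effect and wells lacking A3A enzyme for full effect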
# Target sequence (P31941 whole entry, looked up): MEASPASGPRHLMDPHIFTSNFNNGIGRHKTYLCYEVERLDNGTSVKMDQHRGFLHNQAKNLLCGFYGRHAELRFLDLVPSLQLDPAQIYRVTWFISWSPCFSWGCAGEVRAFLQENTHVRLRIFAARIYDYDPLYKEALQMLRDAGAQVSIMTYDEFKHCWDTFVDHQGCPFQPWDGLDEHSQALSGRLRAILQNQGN
# ABHD5-PLIN5 inh – ABHD5-PLIN5 interaction inhibitors, primary screen, cell lysate, split luciferase complementation, luminescence; Perilipin-5 (Homo sapiens) + 1-acylglycerol-3-phosphate O-acyltransferase ABHD5 (Homo …; Split G. princeps luciferase complementation, 4 h; inhibition, % at 4 µM; 360,000 compounds, 0.78% hits; AID 602281, 2012;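 active means inhibition above the mean inhibition across every tested compound plus 3 SD, cut at about 22% in these data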;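 further: 0% = DMSO only wells and the 100% control is not disclosed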
# A3G deaminase – APOBEC3G DNA deaminase inhibitors, primary screen, biochemical, fluorescence, single-stranded DNA substrate, uHTS. DNA dC->dU-editing enzyme APOBEC-3G (Homo sapiens), Q9HC16. 330,000 compounds, 0.28% hits. inhibition, % at 20 µM. recombinant A3G, ssDNA deamination FAM/TAMRA fluorescence. AID 493012, 2011;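 active means inhibition of at least 40% at 20 µM, with no more than 30% in the related APOBEC3A deaminase screen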;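 further: plate controls were DMSO wells with A3G for no effect and wells lacking A3G enzyme for full effect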
# NS3 helicase inh – inhibitors of HCV NS3 helicase, primary screen, biochemical, Cy5 molecular beacon fluorescence. Hepatitis C virus NS3 helicase. NS3 helicase DNA unwinding. inhibition, % at 10.9 µM. 290,000 compounds, 0.56% hits. AID 1800, 2009;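 active means inhibition above the mean of all tested compounds plus 3 SD, set per campaign, cut at about 35% in these data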;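 further: 0% = DMSO wells and 100% = thioflavine S control wells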
#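 System: Hepatitis C virus NS3 helicase domain fragment enzyme | Reagent: Annealed dual-labelled DNA beacon duplex, ATP-started | Compound dosing: 10.9 µM single point, 0.8% DMSO | Incubation: 1 h reaction at 25 °C, ATP-initiated | Technique: Cy5 fluorescence | Evaluation: Percent inhibition from t60/t0 fluorescence ratio | Benchmarks: Low DMSO, high thioflavine S at 110 µM | Replication: Singlicate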
# core dimer inh – inhibitors of HCV core protein dimerization, primary screen, biochemical, TR-FRET, high-throughput. TR-FRET GST/Flag-core106 dimerization, 1536-well. 300,000 compounds, 0.33% hits. inhibition, % at 5 µM. AID 1899, 2009;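 active means inhibition above the mean of all tested compounds plus 3 SD, set per screening campaign, cut at about 45% in these data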
#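 Material: GST/Flag-tagged HCV core106 proteins. Incubation: 4 h, 22.5 °C incubation. Read-out basis: inhibition (%) from 671 over 617 nm ratio. Measured by: TR-FRET, excitation 340 nm, emission 617 and 671 nm.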
# NS3 helicase cf – HCV NS3 helicase inhibitors, retest, confirmation, biochemical, Cy5 molecular beacon fluorescence, triplicate; NS3 helicase DNA unwinding; inhibition, % at 10.9 µM; 1,600 compounds, 31% hits; shares compounds with NS3 helicase inh;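 active means inhibition above the mean of all tested compounds plus 3 SD, cutoff set per campaign, cut at about 36% in these data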
# FID counter trip – compounds displacing fluorescent DNA intercalator, artefact control for HCV NS3 helicase inhibitor project, biochemical, FID fluorescence, triplicate; 1,600 compounds, 4% hits; inhibition, % at 7.9 µM; DNA fluorescent intercalator displacement; shares compounds with NS3 helicase inh; in the data active means inhibition above about 37%;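 further: 0% = vehicle and 100% = reference compound; higher means more displacement of ethidium bromide from the DNA hairpin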
# FID counter DR – compounds displacing fluorescent intercalator from DNA, dose response, counter-screen for HCV NS3 helicase inhibitor project, biochemical, fluorescence; 120 tested, under 10 active; IC50, µM; fluorescent intercalator displacement from DNA; shares compounds with NS3 helicase inh; call rule not given here
# The depositor's hits bear a star; . = not tested or not shown. This is a sample that favours compounds with a hit; in the whole collection about 2.9% have one here.
SMILES,PRMT1 FP inh,APOBEC3A inh,ABHD5-PLIN5 inh,A3G deaminase,NS3 helicase inh,core dimer inh,NS3 helicase cf,FID counter trip,others
COc1cc(NC(=O)CNC(=O)Cn2cnc3sc(C)c(C)c3c2=O)cc(OC)c1OC,-1,.,-2,.,.,.,.,.,
CC1(C)Cc2c(c(-c3ccco3)[nH]c(=O)c2C#N)CS1,74*,29,8,11,44*,-3,75*,7,
OCCN1CCN(Cc2cc(Br)cc(Br)c2O)CC1,2,-3,-1,-9,-6,-9,.,.,
Cc1ccc(C(=O)N/C(=C\c2ccc(-c3cccc([N+](=O)[O-])c3)o2)C(=O)NCCCN(C)C)cc1,0,-1,9,-4,-57,-19,.,.,
O=[N+]([O-])c1cc(Cc2ccccc2)cc(C=Nc2ccc(N3CCOCC3)cc2)c1O,.,.,1,.,50*,-7,55*,23,FID counter DR=>79
Cc1nc2ccc(NC(=O)c3ccc(Cl)c([N+](=O)[O-])c3)cc2s1,1,-2,0,-5,6,-1,.,.,
CC(=O)Nc1ccc(NC(=O)CSc2nnc(-c3ccco3)o2)cc1,-2,3,-3,-1,3,-2,.,.,
CCc1cccc(NC(=O)CSCc2nc3sc(C)c(C)c3c(=O)[nH]2)c1,4,-6,-14,-8,.,.,.,.,
CC1(C(=O)Nc2cccc(C#N)c2)CCN1C(=O)c1ccccc1CCc1ccccc1 (stereo not drawn),0,.,-6,.,.,.,.,.,
Cc1cccc(NC(=O)CN2C(=O)N/C(=C\c3cccn3-c3cccc(C(=O)O)c3)C2=O)c1,2,39,9,15,37*,-1,36,-32,
CC1CCc2c(sc3nc(SCC(=O)O)n(-c4ccccc4)c(=O)c23)C1 (stereo not drawn),9,-6,-7,-3,37*,4,15,-16,
Cc1ccc(-n2ncc(C#N)c2/N=C/N2CCCCCC2)cc1,-3,-2,-2,0,101*,8,1,-38,
Cc1cc(O)c(C=O)c2c1C(=O)Oc1c(CO)c(O)c3c(c1O2)C(O)OC3=O (stereo not drawn),.,100,73*,84,47*,13,62*,86*,
CCc1ccccc1OCC(=O)NC1CCCC1,-1,.,0,.,49*,.,-1,-7,
Cc1cn(CC(=O)NCCN2CCOCC2)c(=O)[nH]c1=O,-4,.,1,.,.,.,.,.,
CN=c1scc(-c2ccc(F)cc2)n1/N=C/c1ccc(O)c(O)c1,5,-2,6,-3,45*,.,-21,8,
Cc1nn(Cc2ccccc2)c(Cl)c1/C=C/C(=O)OCC(=O)N(C)C1CCS(=O)(=O)C1 (stereo not drawn),1,2,6,-1,46*,0,-12,-20,
Cc1ccc(O)c(N=Cc2cc(Cc3ccccc3)cc([N+](=O)[O-])c2O)c1,12,8,2,-3,5,.,.,.,
O=C(O)c1ccc(-c2ccc(/C=c3/sc4nc5ccccc5n4c3=O)o2)cc1Cl,12,97,4,82,63*,10,60*,24,
CCN(CC)S(=O)(=O)c1ccc(NC(=O)COC(=O)c2ccc(NC(=O)CC#N)cc2)cc1,-3,2,0,-4,41*,25,11,16,
COc1cc(-c2cc3nc(NCCOc4ccccc4)ccn3n2)cc(OC)c1OC,1,.,4,.,.,.,.,.,
CCOC(=O)/C(C(C)=O)=C1/OC(=O)c2ccccc21,2,-2,2,-1,0,2,.,.,
COC(=O)[C@]12C[C@H](CC(=O)NCCCN3CCCC3=O)C(=O)N(Cc3ccc(Cl)cc3Cl)C1=C[C@H](C(C)C)O[C@@H]2C1CC1,2,.,.,.,.,.,.,.,
CC1CCCN(S(=O)(=O)c2ccc(C(=O)Nc3nnc(C4=COCCO4)o3)cc2)C1 (stereo not drawn),-1,6,-6,3,65*,-12,-16,-30,
CC(=O)C1=C(C)NC(SCc2cccc3ccccc23)=C(C#N)C1c1ccco1 (stereo not drawn),4,0,-1,-4,38*,5,-4,-3,
SMILES,PRMT1 FP inh,APOBEC3A inh,ABHD5-PLIN5 inh,A3G deaminase,NS3 helicase inh,core dimer inh,NS3 helicase cf,FID counter trip,others
O=C(N/N=C/c1ccc([N+](=O)[O-])o1)c1ccc2c(c1)OCO2,1,6,-4,2,40*,.,-12,6,
OCCN(Cc1ccccc1)Cc1cccc(F)c1,-2,-2,5,-7,0,0,.,.,
CCCCn1c(N)c(N(CC(C)C)C(=O)c2cc3ccccc3cc2OC)c(=O)[nH]c1=O,3,.,8,.,.,.,.,.,
O=C(COC(=O)/C=C/c1cccc([N+](=O)[O-])c1)NCC1CCCO1 (stereo not drawn),7,5,-6,1,48*,1,-7,4,
CCc1ccc(C(=O)C(C)OC(=O)C2COc3ccccc3O2)cc1 (stereo not drawn),-4,-2,-2,-9,45*,2,5,-18,
O=C(CSc1nnc(SCc2cccc3ccccc23)s1)Nc1ccc(Oc2ccccc2)cc1,-5,.,.,.,.,.,.,.,
O/N=C1\CCC\C1=C/c1ccco1,2,8,-2,4,4,1,.,.,
Cc1[nH]c2ccccc2c1C(=O)COC(=O)c1ccc[n+]([O-])c1,-2,1,3,-3,46*,1,-14,-3,
Cc1ccc(N(CC(=O)NCc2ccc(Cl)cc2)S(C)(=O)=O)cc1,0,-3,-5,-4,-7,-4,.,.,
CN(C(=O)c1cccc(NC(=O)Cc2ccc(NC(=O)C3CCN(C(=O)CCc4ccccc4)CC3)cc2)c1)C1CCCC1,-9,.,.,.,.,.,.,.,
O=C(N/N=C/c1ccc[nH]1)c1cc2ccccc2cc1O,6,-3,-4,-6,41*,1,-14,5,
